Assay results from ChEMBL document CHEMBL1681788, “Effect of structural modification in the amine portion of substituted aminobutyl-benzamides as ligands for binding σ1 and σ2 receptors” (Bioorg Med Chem, 2011).

Legend:
[1] = Displacement of [3H]ditolylguanidine from sigma2 receptor in guinea pig brain membrane; type: cell membranes, Cavia porcellus
In short: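 [3H]DTG competition binding with 500 nM (+)-PTZ present to mask σ1 sites, on fresh-frozen male English Hartley guinea pig brain membranes. Duplicate wells, four repeats. Compound stocks were 10^-3 M in acidified 1% EtOH/water.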

[2] = Chemical stability of the compound assessed as compound remaining after 44 hrs by HPLC analysis; type: physicochemical; details: read-out: Activity
In short: (§1)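 Compounds held at 10^-3 M in aqueous stock buffer of 1% EtOH with AcOH: 2.5% AcOH generally, 0.1% AcOH for the HCl and oxalate salts. Stored in stock buffer, then purity analysed by analytical HPLC at the stated time point (16 h, 44 h or 25 days).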

[3] = test system: sigma1/sigma2 receptors (Cavia porcellus); assay: Selectivity ratio, ratio of Ki for guinea pig sigma1 receptor to Ki for guinea pig sigma2 receptor
[4] = Chemical stability of the compound assessed as compound remaining after 16 hrs by HPLC analysis; type: physicochemical; details: read-out: Activity; in short: as §1
[5] = target: Sigma non-opioid intracellular receptor 1 (Cavia porcellus, UniProt Q60492); assay: Displacement of [3H]-(+)-pentazocine from Sigma1-receptor in guinea pig brain membrane; type: cell membranes
In short: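 Competition binding with [3H](+)-PTZ as radioligand on membranes from fresh-frozen male English Hartley guinea pig brain. Duplicates, repeated four times. Test compounds came from 10^-3 M stocks in acidified 1% EtOH/water.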

[6] = Chemical stability of the compound assessed as decomposition after 25 days by HPLC analysis; type: physicochemical; details: 600 h; in short: as §1

Sigma non-opioid intracellular receptor 1, sequence (Q60492 whole entry): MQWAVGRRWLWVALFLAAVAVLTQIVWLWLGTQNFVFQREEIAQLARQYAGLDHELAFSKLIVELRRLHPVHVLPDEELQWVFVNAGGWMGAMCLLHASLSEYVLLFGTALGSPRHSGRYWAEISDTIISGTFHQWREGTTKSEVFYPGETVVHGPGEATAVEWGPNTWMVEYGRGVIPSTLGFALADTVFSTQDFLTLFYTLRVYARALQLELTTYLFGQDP

Row | Structure (SMILES) | Ki [1] | remaining at 44 h [2] | Ratio Ki [3] | remaining at 16 h [4] | Ki [5] | Stability [6]
1 | COc1ccc(CCN(C)CCCCNC(=O)c2cc(Br)cc(OC)c2OC)cc1OC | 2130 nM | – | – | – | – | –
2 | COc1cc2c(cc1OC)N(CCCCNC(=O)c1cc(Br)cc(OC)c1OC)CCC2 | 5820 nM | 38% | 0.77 | 90% | 4500 nM | –
3 | COc1ccc(CCNCCCCNC(=O)c2cc(Br)cc(OC)c2OC)cc1OC | 4620 nM | – | 0.2 | – | – | –
4 | COc1cc2c(cc1OC)N(CCCCNC(=O)c1cc(Br)cc(OC)c1OC)CC2 | 9680 nM | – | 0.47 | 86% | 4520 nM | Unstable
5 | COc1cc2c(cc1OC)N(CCCCNC(=O)c1cc(Br)cc(OC)c1OC)CCCC2 | 8960 nM | – | – | – | 2560 nM | –
6 | COc1ccc(CCN2CCN(CCCc3ccccc3)CC2)cc1OC [[11C]SA4503] | 89.5 nM | – | – | – | – | –
7 | COc1cc2c(cc1OC)CN(CCCCNC(=O)c1cc(Br)cc(OC)c1OC)CCC2 | 315 nM | – | 6.58 | – | 2070 nM | –
8 | COc1cc2c(cc1OC)CN(CCCCNC(=O)c1cc(Br)cc(OC)c1OC)CC2 | 2.7 nM | – | – | – | – | –
9 | COc1cc2c(cc1OC)CN(CCCCNC(=O)c1cc(Br)cc(OC)c1OC)C2 | 0.82 nM | – | 1760 | – | 1440 nM | –
10 | COc1cc2c(cc1OC)CCN(CCCCNC(=O)c1cc(Br)cc(OC)c1OC)CC2 | 734 nM | – | 8.5 | – | 5070 nM | –
